S100A4 MyoIIA – inhibitors of human S100A4 binding to myosin IIA peptide; P26447; S100A4/TAMRA-MyoIIA peptide fluorescence polarization; inhibition, % at 10.7 µM; hit rate 0.14% among 360,000; AID 652163;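 active means mean inhibition of at least 70% across replicates, with every replicate also reaching that level; inconclusive means mean inhibition reaches 70% but some replicates fall short; inactive means mean inhibition below 70%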
Target sequence (P26447 whole entry, looked up): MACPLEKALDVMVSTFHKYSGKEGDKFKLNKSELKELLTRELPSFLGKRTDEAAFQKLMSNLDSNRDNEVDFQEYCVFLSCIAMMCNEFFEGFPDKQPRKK
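Compound dosing: one dose per compound; test system: human S100A4 monomer with TAMRA-labelled myosin IIA peptide; probe or stimulus: TAMRA-labelled myosin IIA heavy-chain peptide probe, 5 nM; medium: HEPES buffer with Ca2+, pH 7.2; schedule: 5 min incubation before reading; benchmarks: neutral control DMSO, positive control TFP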
RAD54 inh – inhibitors of human RAD54 branch migration. Q92698. RAD54 Holliday junction branch migration, FAM/BHQ fluorescence. inhibition, % at 10.4 µM. hit rate 0.14% among 360,000. AID 602329;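 active means mean normalized replicate activity at least 40 and at least half of replicates scoring 40 or more; inconclusive means only one of the two criteria met; inactive means mean below 40 and under half of replicates reaching 40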;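 further: 0% = median of neutral control wells and 100% = median of positive control wells; inhibitors cause a drop in the FAM fluorescence signal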
SR-BI DiI inh – mouse SR-BI HDL lipid transfer inhibition | ldlA[mSR-BI] CHO cells, DiI-HDL uptake fluorescence, 3 h | AID 488896 | hit rate 0.96% among 320,000 | inhibition, % at 12.5 µM | Q61009;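 active means mean replicate inhibition of at least 70% and a set share of replicates each scoring 70 or more; inconclusive means meets just one of the two criteria; inactive means fails both criteria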;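 further: 0% = median of neutral control wells and 100% = median of positive control wells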
Target sequence (Q61009 whole entry, looked up): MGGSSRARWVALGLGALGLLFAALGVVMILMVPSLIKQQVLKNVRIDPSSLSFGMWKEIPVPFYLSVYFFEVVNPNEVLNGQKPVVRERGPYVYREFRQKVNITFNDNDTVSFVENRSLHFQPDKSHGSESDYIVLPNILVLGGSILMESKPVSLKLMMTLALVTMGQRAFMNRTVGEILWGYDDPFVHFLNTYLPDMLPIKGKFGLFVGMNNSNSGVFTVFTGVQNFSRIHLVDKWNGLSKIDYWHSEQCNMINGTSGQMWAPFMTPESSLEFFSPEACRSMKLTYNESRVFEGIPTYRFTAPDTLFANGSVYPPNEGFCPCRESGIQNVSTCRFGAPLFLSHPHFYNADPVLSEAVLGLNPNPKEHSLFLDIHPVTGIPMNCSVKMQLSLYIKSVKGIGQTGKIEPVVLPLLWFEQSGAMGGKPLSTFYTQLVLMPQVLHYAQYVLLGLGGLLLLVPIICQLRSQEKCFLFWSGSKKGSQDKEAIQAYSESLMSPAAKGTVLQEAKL
SR-BI DiI-HDL act – enhances SR-BI lipid uptake from DiI-HDL; hit rate 0.096% among 320,000; activation, % at 12.5 µM; CHO ldlA[mSR-BI] cells, DiI-HDL uptake fluorescence, 3 h; 100 = double the neutral-control signal; AID 504775;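 active means mean replicate activation of at least 60% and every replicate at or above 60%; inconclusive means mean or all-replicate condition met, but not both; inactive means mean below 60% and not all replicates reaching 60%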;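 further: 0% = median plate neutral-control signal and 100% = twice that signal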
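Material: SR-BI-overexpressing, LDLR-lacking CHO cells; schedule: compound exposure 3 h, 37 °C; reagent: DiI-labelled HDL at 10 µg/mL final; technique: bottom-read fluorescence, 550/595 nm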
PvdQ inh – P. aeruginosa PvdQ acylase inhibition; inhibition, % at 10 µM; purified PvdQ acylase, fluorescence plate reader; hit rate 0.063% among 340,000; in the data active means inhibition above about 30%, passing the limit was not always enough; inconclusive means no clear call, values can overlap the other calls;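 further: 0% = vehicle neutral wells and 100% = reference inhibitor wells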
dFosB act – enhances mouse delta FosB homodimer DNA binding; purified delta FosB, TAMRA-CDK5 oligo fluorescence polarization; percent of positive-control signal above neutral wells; activation, % at 25 µM; hit rate 0.99% among 340,000; AID 493131;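 active means mean activation above about 17%, with every replicate also reaching it, limit read from the data, passing the limit was not always enough; inconclusive means only one of the two conditions met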
Active calls of the source: *; ? = inconclusive; · = not tested or not shown. The list is not random: actives were taken first. Their share in the collection is about 1.6%.

SMILES | S100A4 MyoIIA | RAD54 inh | SR-BI DiI inh | SR-BI DiI-HDL act | PvdQ inh | dFosB act
Cc1cc(NC(=O)c2cc(-c3ccncc3)nc3c(C)cccc23)no1 | · | -7 | 71* | -71 | 3 | -11
CO[C@@H]1CN(C)C(=O)c2cc(NC(=O)C3CC3)ccc2OC[C@H](C)N(CC2CCCC2)C[C@@H]1C | -2 | 7 | · | · | · | ·
C=CCN(c1ccccc1)S(=O)(=O)c1cccc(C(=O)Nc2ccc(N3CCOCC3)cc2)c1 | 2 | -6 | 80* | -80 | -9 | -22
C[C@@H]1CN([C@@H](C)CO)C(=O)Cc2cc(NC(=O)Nc3ccc4c(c3)OCO4)ccc2O[C@@H]1CN(C)Cc1ccc(C(=O)Nc2ccccc2N)cc1 | -4 | · | · | · | · | ·
Cc1ccc2c(c1)/C(=N/OS(=O)(=O)c1ccccc1)CCS2 | · | 0 | -13 | 13 | 8 | -3
COc1ccc(CCNC(=O)c2cccc(S(=O)(=O)N3CCc4ccccc4C3)c2)cc1 | 4 | -2 | 53 | -53 | 44* | 6
Cc1cc(N=Nc2ccc(C)c(N=Nc3cc(C)c(N)cc3N)c2)c(N)cc1N | -2 | 101* | 53 | -53 | -12 | 15
O=C(CCN1C(=O)/C(=C\c2ccc(F)cc2)SC1=S)Nc1ccc(O)cc1 | -1 | 0 | 30 | -30 | -8 | 32*
COCC(=O)Nc1ccc2c(c1)[C@@H]1C[C@H](CC(=O)NCc3ccccn3)O[C@H](CO)[C@@H]1O2 | -17 | -4 | · | · | · | ·
OCCN=c1cc(-c2ccccc2)oc2ccc(Cl)cc12 | · | 82* | -7 | 7 | 9 | ?
CCOc1ccc(C(=O)Nc2cccc(-c3ccc(N4CCOCC4)nn3)c2)cc1OCC | 0 | -4 | 90* | -90 | -4 | 11
O=C(CCN1C(=O)/C(=C/c2cccs2)SC1=S)Nc1ccccc1O | 18 | -12 | · | · | 2 | 21*
C[C@H](CO)N1C[C@H](C)[C@H](CN(C)Cc2ccc(F)cc2)Oc2cc(C#CCN(C)C)ccc2S1(=O)=O | -7 | -16 | · | · | · | ·
O=S(=O)(N[C@H]1CC[C@@H](CCn2cc(-c3ccccc3F)nn2)O[C@H]1CO)c1ccc(F)cc1 | -42 | · | · | · | · | ·
O=[N+]([O-])c1ccc(NN=Cc2ccccc2O)nc1 | -10 | -14 | 88* | -88 | -10 | 6
Cn1nc(-c2ccc(Cl)cc2)c2cc(C(=O)N3CCOCC3)sc21 | 5 | 8 | 60 | -60 | 3 | -23
Oc1ccc2ccccc2c1/C=N/Nc1ccccc1 | · | · | -13 | 13 | -3 | -6
COc1cc(OC)c(-c2nc3ccccc3s2)cc1OC | -3 | · | 71* | -71 | -10 | -17
COc1ccc(C(=O)NN/C(C)=C/C(=O)c2ccccc2)cc1 | 0 | 4 | 17 | -17 | -15 | 5
Cc1sc2ncnc(Nc3ccccc3)c2c1C | · | -3 | 12 | -12 | -8 | -8
C#CCN1[C@H](/C=C/C2CC2)[C@H](Cc2ccccc2)OC(=O)[C@@H]1Cc1ccccc1 | -22 | · | · | · | · | ·
C[C@@H]1CCCCO[C@@H](CN(C)C(=O)C2CCCCC2)[C@@H](C)CN([C@H](C)CO)C(=O)c2cc(NC(=O)CCCCCC(=O)Nc3ccccc3N)ccc2O1 | 103* | 6 | · | · | · | ·
COc1ccc(NC(=O)Nc2ccc(F)cc2F)c(C)c1 | · | -3 | 4 | -4 | -16 | 0
Cc1cc(-c2n[nH]c(=S)n2Cc2ccco2)n(C)n1 | · | -8 | -61 | 61* | -2 | -1
C[C@@H](NC(=O)C[C@@H]1C=C[C@H](NC(=O)C2CC2)[C@@H](CO)O1)c1ccccc1 | 3 | 6 | · | · | · | ·
SMILES | S100A4 MyoIIA | RAD54 inh | SR-BI DiI inh | SR-BI DiI-HDL act | PvdQ inh | dFosB act
COc1ccc(/C=C2\CCC/C(=C\c3ccc(OC)c(OC)c3OC)C2=O)c(OC)c1OC | -3 | -6 | 74* | -74 | -6 | -9
CN(C(=O)COC(=O)c1cc(F)c(F)cc1Cl)c1ccccc1 | 1 | -15 | · | · | -13 | -7
C[C@@H]1CN([C@H](C)CO)C(=O)c2cc(NC(=O)NC3CCCCC3)ccc2O[C@H]1CN(C)Cc1ccc(C(=O)O)cc1 | 2 | -1 | · | · | · | ·
CS(=O)(=O)Nc1ccc2c(c1)[C@H]1C[C@@H](CC(=O)NCc3ccccn3)O[C@H](CO)[C@H]1O2 | 1 | -5 | · | · | · | ·
O=C(N[C@@H]1C/C=C\C[C@@H](CC(=O)N(CCO)Cc2ccccc2)C(=O)NC[C@H](c2ccccc2)OC1=O)OCC1c2ccccc2-c2ccccc21 | -7 | -4 | 53 | -53 | -5 | -2
Cc1ccc(NC(=S)Nc2cccc3cnccc23)cc1 | 4 | -13 | 10 | -10 | -15 | -7
CC(C)(C)NC(=O)c1cc(Cl)ccc1[N+](=O)[O-] | · | · | -47 | 47 | 36* | -2
C[C@@H]1CN([C@H](C)CO)C(=O)c2cc(-c3ccc(C(=O)N(C)C)cc3)cnc2O[C@@H]1CN(C)C(=O)c1ccncc1 | 16 | 7 | · | · | · | ·
CN1CCN(C(=O)C[C@@H]2C[C@@H]3c4cc(NC(=O)Nc5ccc(F)cc5)ccc4O[C@@H]3[C@@H](CO)O2)CC1 | -4 | -2 | · | · | · | ·
CCC(=O)Nc1ccc2c(c1)C(=O)N(C)[C@@H]1CC[C@@H](CC(=O)NC3CCCC3)O[C@H]1CO2 | -4 | 9 | · | · | · | ·
COc1cc2c(cc1OC)CN(c1ccc3ccccc3n1)CC2 | 2 | 13 | 76* | -76 | 1 | -4
CCOCCCNC(=S)NCCCNc1nc2c(C)cc(C)cc2cc1C#N | 1 | · | 56 | -56 | -5 | -12
COCCCNC1=C(Cl)C(=O)c2ccccc2C1=O | -3 | 5 | 20 | -20 | -16 | -2
C[C@@H]1CCCCO[C@@H](CN(C)C(=O)Cc2ccccc2)[C@@H](C)CN([C@H](C)CO)C(=O)c2cc(NC(=O)c3ccccc3)ccc2O1 | -3 | 8 | · | · | · | ·
S=c1[nH]nc(-c2cccc(Cl)c2)n1/N=C/c1ccc(-c2ccccc2Br)o1 | 2 | -5 | · | · | -4 | 42*
COc1ccc(N(C(=O)c2snc(C(N)=O)c2N)C(C(=O)NCc2ccccc2)c2ccc(F)cc2)c(OC)c1 (centres undefined) | -7 | 10 | · | · | -9 | 25*
